HGIII-sPLA2 inh – Blocks human group III sPLA2 activity. AID 743126. inhibition, % at 12.2 µM. hit rate 0.56% among 370,000. Q9NZ20. QFRET BODIPY PC-A2 liposome hydrolysis, fluorescence;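 active means inhibition above mean plus 3 SD of compounds lying within the high and low control bounds, cut at about 19% in these data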
PLC-gamma1 inh – PLC-gamma1 (human) inhibition, primary screen | purified PLC-gamma1, fluorogenic substrate, fluorescence | inhibition, % at 12.2 µM | P19174 | hit rate 0.84% among 370,000
PLC-beta3 inh – blocks human PLC-beta3 enzyme activity. Q01970. Purified PLC-beta3, fluorogenic substrate, fluorescence. hit rate 0.18% among 370,000. inhibition, % at 12.2 µM; in the data active means inhibition above about 11%
proCasp3 act – activators of human procaspase-3. P42574. recombinant procaspase-3 D3A, Ac-DEVD-pNA absorbance 405 nm. activation, % at 8.5 µM. hit rate 0.11% among 330,000;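 active means activation above the mean of all tested compounds plus 3 SD, cut at about 21% in these data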
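Test system: Procaspase-3 D3A mutant; medium: Zinc-free HEPES/NaCl buffer with 0.01% Triton X-100 at pH 7.4; reagent: DEVD-pNA substrate; doses: one concentration, 8.5 µM nominal, 0.8% DMSO; times: 1 h preincubation plus 2 h reaction at 25 °C; signal: Epi-absorbance at 405 nm of released p-nitroaniline, 0 and 120 min; replicates: singlicate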
Arrestin-AP2 inh – human beta-arrestin and AP2 interaction inhibition; FITC-arrestin peptide / GST-AP2 beads, flow cytometry; AP2 beta2 appendage carries R879A mutation; inhibition, % at 10 µM; hit rate 0.31% among 340,000; AID 504490;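 active means inhibition above a set limit, near 3 SD of compounds lacking own fluorescence, cut at about 54% in these data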
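Assay system: GST-AP2 R879A bound to glutathione beads, E. coli-expressed; Medium: PBS with 0.05% Tween 20 and 0.1% BSA; Also added: fluorescein-tagged arrestin peptide at 50 nM final; Timing: 12 min plus 1 h, RT; Measured by: flow cytometry, FL1 (488/535 nm); Evaluation: percent drop in bead-associated FITC signal.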
proCasp7 act – counter-screen for procaspase-3 activators: activators of human procaspase-7. P55210. recombinant procaspase-7, Ac-DEVD-pNA absorbance 405 nm; D23A/D198A/D206A triple mutant, cannot self-cleave; scale: DMSO 0, 5 µM enzyme 100. activation, % at 8.5 µM. hit rate 0.093% among 330,000. AID 463210;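 active means percent activation above the screen-wide mean plus 3 SD, cut at about 25% in these data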
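Assay system: Uncleavable procaspase-7 mutant enzyme / Input: 2 µM procaspase-7 mutant as dispensed / Dosing: single nominal 8.5 µM compound dose, 0.8% DMSO final / Timing: 1 h enzyme–compound preincubation and 2 h substrate reaction, both 25 °C / Detection: p-Nitroaniline absorbance at 405 nm, read at 0 and 120 min / Replication: singlicate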
PLCg1 ctr – inhibits human PLC-gamma1 in PLC-beta3 counter-screen. purified PLC-gamma1, fluorogenic substrate, fluorescence. shares compounds with PLC-gamma1 inh. hit rate 3.1% among 3,300. inhibition, % at 12.3 µM. AID 743258
PLCbeta3 conf – human PLC-beta3 inhibition, confirmation; hit rate 1% among 3,300; shares compounds with PLC-gamma1 inh; inhibition, % at 12.3 µM; AID 743261; purified PLC-beta3, fluorogenic substrate fluorescence; in the data active means inhibition above about 11%
Large screens that a line does not name were inactive (follow-up assays come after a bar, where shown). In the library only some 1.9% were active in any assay of this set; here they are far more common. Unless noted, no stated cut-off is given here; in the data, active means inhibition above about 9.5%; inactive means the rest.

CCCCOc1ccc(C(=O)NC2CCCCN(Cc3cccc(Cl)c3)C2=O)cc1 (stereo not drawn)	none (no result: proCasp3 act, Arrestin-AP2 inh, proCasp7 act)
COc1ccc(C(=O)N[C@H](C(=O)NCC2CCCCC2)C(C)C)cc1	PLC-gamma1 inh 12 | PLCg1 ctr inactive | PLCbeta3 conf inactive
Cc1c(N2C(=O)c3cccc4cccc(c34)C2=O)c(=O)n(-c2ccccc2)n1C	PLC-gamma1 inh 9.8, PLC-beta3 inh 12 | PLCg1 ctr 14 | PLCbeta3 conf inactive
Cc1cccc(C(=O)NC(=S)NNC(=O)c2cccs2)c1	none
CCS(=O)(=O)c1nc(S(=O)(=O)c2ccc(C)cc2)c(N2CCN(C)CC2)s1	PLC-gamma1 inh 9.8 | PLCg1 ctr inactive | PLCbeta3 conf inactive
Cc1cccc(C)c1NC(=O)C1(C)CSCC(=O)N1Cc1cccs1 (stereo not drawn)	none (no result: proCasp3 act, Arrestin-AP2 inh, proCasp7 act)
O=C(NCc1ccccc1)N1CCCC1	none
c1ccc(-c2nn(Cc3ncco3)c3ccccc23)cc1	none (no result: proCasp3 act, Arrestin-AP2 inh, proCasp7 act)
COC(=O)C1=C(C)N(C)C(=NCc2ccc(OC)cc2)NC1c1ccc(Cl)cc1 (stereo not drawn)	none (no result: proCasp3 act, Arrestin-AP2 inh, proCasp7 act)
Cc1cnc(CNC(=O)c2ccc3sc([C@H]4C[C@H](O)[C@@H](CO)O4)nc3c2)cn1	PLC-gamma1 inh 10 (no result: proCasp3 act, Arrestin-AP2 inh, proCasp7 act) | PLCg1 ctr inactive | PLCbeta3 conf inactive
Cc1ccc2c(c1)-c1c(ssc1=S)C(C)(C)N2C(=O)CSC1=NCCS1	none
Nc1ncnc2c1ncn2[C@@H]1O[C@H](COS(=O)(=O)O)[C@@H](O)[C@H]1O	none
Cc1ccc(S(=O)(=O)N2CCN(c3nn(C)c(=O)n(C)c3=O)CC2)cc1C	none
CC(C)c1ccc(NC(=O)c2cccc(NC3=NC4CS(=O)(=O)CC4S3)c2)cc1 (stereo not drawn)	PLC-gamma1 inh 9.6 | PLCg1 ctr inactive | PLCbeta3 conf inactive
O=C(NCc1ccccc1)[C@@H]1CCCN1C(=O)[C@H]1CCCN1C(=O)c1ccc(F)cc1	none (no result: proCasp3 act, Arrestin-AP2 inh, proCasp7 act)
Nc1ncnc2c1ncn2[C@@H]1O[C@H](COP(=O)(O)OP(=O)(O)OP(=O)(O)O)[C@@H](O)[C@H]1O	PLC-gamma1 inh 40 | PLCg1 ctr 54 | PLCbeta3 conf inactive
O=C(Nc1ccc(Cl)cc1)c1cccc(NC2=NC3CS(=O)(=O)CC3S2)c1 (stereo not drawn)	PLC-gamma1 inh 12.0 | PLCg1 ctr inactive | PLCbeta3 conf inactive
Cc1ccc2c(=O)[nH]c(Nc3nc(C)cc(-c4ccccc4)n3)nc2c1	PLC-gamma1 inh 10.6 | PLCg1 ctr inactive | PLCbeta3 conf inactive
Cc1ccc(NC(=O)c2cnccn2)cc1S(=O)(=O)N1CCCCCC1	none
CCN(c1cccc(C(F)(F)F)c1)S(=O)(=O)c1ccc2c(c1)CCN2C(C)=O	PLC-gamma1 inh 14.0 | PLCg1 ctr inactive | PLCbeta3 conf inactive
Cc1sc2ccccc2c1CNC[C@H]1O[C@@H](n2cnc(C(N)=O)n2)[C@H](O)[C@@H]1O	PLC-gamma1 inh 9.8 (no result: proCasp3 act, proCasp7 act) | PLCg1 ctr inactive | PLCbeta3 conf inactive
COc1cc(OC)cc(C(=O)/C=C2\Sc3ccccc3N2C)c1	none
COC(=O)[C@H](C(C)C)N1CCc2nnn(CC3CCCCC3)c2-c2cc(F)ccc2S1(=O)=O	none (no result: proCasp3 act, Arrestin-AP2 inh, proCasp7 act)
Cc1cc(N2CCN(CC(C)(C)O)C[C@@H]2C)ccc1N1CCN(Cc2ccccc2)[C@H](C)C1	none (no result: proCasp3 act, Arrestin-AP2 inh, proCasp7 act)
CC1CCCN(C(=O)C23CCC(C)(C(=O)C2)C3(C)C)C1 (stereo not drawn)	PLC-beta3 inh 11 | PLCg1 ctr inactive | PLCbeta3 conf inactive
C[C@H]1CCC(=O)N([C@H](COc2ccccc2)Cc2ccccc2)CC1	PLC-gamma1 inh 11 | PLCg1 ctr inactive | PLCbeta3 conf inactive
COC(=O)C1=C(C)N(Cc2ccc(Cl)cc2)C(=S)NC1c1cccc(OC)c1 (stereo not drawn)	none (no result: proCasp3 act, Arrestin-AP2 inh, proCasp7 act)
Cc1cccc(NC(=O)CN(C)S(=O)(=O)c2ccc(Br)cc2)n1	PLC-gamma1 inh 10 | PLCg1 ctr inactive | PLCbeta3 conf inactive
CCOC(=O)C[C@@H]1OC[C@H](C(C)C)N1S(=O)(=O)c1ccc(C)cc1	none (no result: proCasp3 act, Arrestin-AP2 inh, proCasp7 act)
Cc1ccc(-c2cc3nc(-c4ccccc4)cc(N4CCC5(CC4)OCCO5)n3n2)cc1	none
CC1=NN(c2ccc(C)c(C)c2)C(=O)C1C(c1cccc(O)c1)C1C(=O)N(c2ccc(C)c(C)c2)N=C1C (stereo not drawn)	PLC-gamma1 inh 16 | PLCg1 ctr inactive | PLCbeta3 conf inactive
COc1ccc(S(=O)(=O)Nc2c(F)cccc2F)cc1	PLC-gamma1 inh 14 | PLCg1 ctr inactive | PLCbeta3 conf inactive
CCn1cc(C(=O)N2CCc3ccccc32)c(=O)c2cc(S(=O)(=O)N3CCOCC3)ccc21	none
COc1cc(C2C(=O)c3ccccc3C2=O)ccc1O	none
COc1ccc(Cc2nnc(SCC(=O)Nc3ccc(C)cc3)n(N)c2=O)cc1	PLC-gamma1 inh 10 | PLCg1 ctr inactive | PLCbeta3 conf inactive
Cc1nn(-c2ccccc2)c(N2CCCC2)c1/C=N/NC(=O)C1CC1	PLC-gamma1 inh 12.0 | PLCg1 ctr inactive | PLCbeta3 conf inactive
CCOC(=O)N1CCN(C(=O)CN(c2ccc(OC)cc2)S(C)(=O)=O)CC1	PLC-beta3 inh 11.2 | PLCg1 ctr inactive | PLCbeta3 conf inactive
COc1ccccc1-n1cnc(N)c1C(=O)c1ccccc1	PLC-gamma1 inh 12 | PLCg1 ctr inactive | PLCbeta3 conf inactive
Cc1onc(C(=O)N2CCN(C(c3ccc(Cl)cc3)c3ccc(Cl)cc3)CC2)c1[N+](=O)[O-]	none (no result: proCasp3 act, Arrestin-AP2 inh, proCasp7 act)
O=c1[nH]ncc(N/N=C\c2ccncc2)c1Cl	PLC-beta3 inh 11 | PLCg1 ctr inactive | PLCbeta3 conf inactive
Cc1ccccc1NC(=S)NC1CCCC1	none
Cc1cccc(NC(=O)NCCCN2CCN(c3ccc(F)cc3)CC2)c1	none (no result: proCasp3 act, Arrestin-AP2 inh, proCasp7 act)
Cc1occc1-c1nnc(SCC(=O)Nc2ccccc2)n1C	PLC-beta3 inh 15 | PLCg1 ctr inactive | PLCbeta3 conf inactive
CC(=O)N(Cc1cccnc1)c1cccc(-c2nc3ccccc3s2)c1	PLC-gamma1 inh 9.8 | PLCg1 ctr inactive | PLCbeta3 conf inactive
CC(C)CC(=O)NC(=S)NNC(=O)c1ccc([N+](=O)[O-])cc1	none

Screening data from PubChem BioAssay.
